Test results: ChEMBL document CHEMBL1121715, “New antiarrhythmic agents. 4. 1'-(Aminoalkyl)-1,2,3,4-tetrahydronaphthalene-1-spiro-3'-pyrrolidine-2',5'-dione derivatives” (J Med Chem, 1981)
“And” between values parts separate entries of the source, which are not always exact repeats. Equal values may be shown once.

Columns and labels:
Canis familiaris [1] = species on record: Canis familiaris; assay: (§1) The dose at which toxicity was measured; assay type: organism-based, Canis lupus familiaris; conditions: dog, in vivo
Procedure, shortened: (§2)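 Adult female dogs (6.7–14.5 kg) had two-stage ligation of the left anterior descending coronary artery the day before testing. After control ventricular rate, % ectopic beats and mean arterial pressure were recorded, the drug (HCl salt, isotonic solution) was infused iv without anesthesia at 0.1, 0.5 or 1.0 (mg/kg)/min, mostly 0.5. Infusion continued until the arrhythmia was abolished or cardiovascular/CNS toxicity appeared. Cumulative dose is given in mmol/kg; toxicity included convulsion and P-R prolongation ≥25%.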

Canis familiaris [2] = assay: % ectopic beats was measured in anesthetized dog at 0.026 dose; assay type: functional, Canis lupus familiaris, Heart; conditions: in the assay text read “unanesthetized” for “anesthetized”
Procedure, shortened: (§3)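 Adult female dogs (6.7–14.5 kg) had the left anterior descending coronary artery ligated in two stages the day before testing. Dogs were unanesthetized. Ectopic beats (% of ventricular rate) and mean arterial pressure were read at maximal antiarrhythmic effect against the cumulative dose.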

Canis familiaris [3] = assay: % ectopic beats was measured in anesthetized dog at 0.053 dose; assay type: functional, Canis lupus familiaris, Heart; conditions: in the assay text read “unanesthetized” for “anesthetized”; procedure, shortened: as §3
Canis familiaris [4] = assay: MABP value was measured in anesthetized dog at 0.026 dose; assay type: functional, Canis lupus familiaris; conditions: in the assay text read “unanesthetized dog” for “anesthetized dog”; procedure, shortened: as §3
Canis familiaris [5] = assay: MABP value was measured in anesthetized dog at 0.053 dose; assay type: functional, Canis lupus familiaris; conditions: in the assay text read “unanesthetized dog” for “anesthetized dog”; procedure, shortened: as §2
Canis familiaris [6] = species on record: Canis familiaris; assay: as §1; assay type: organism-based, Canis lupus familiaris; parameters: unit: mmol/kg; conditions: dog, in vivo; procedure, shortened: as §2
Canis familiaris [7] = assay: Ventricular rate was measured in anesthetized dog at 0.053 dose; assay type: functional, Canis lupus familiaris, Heart; conditions: in the assay text read “unanesthetized dog” for “anesthetized dog”; procedure, shortened: as §2
Canis familiaris [8] = assay: Ventricular rate was measured in anesthetized dog at 0.026 dose; assay type: functional, Canis lupus familiaris, Heart
Mus musculus [9] = species on record: Mus musculus; assay: Percentage toxicity measured as ataxia.; assay type: organism-based; conditions: in vivo
Procedure, shortened: (§4)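 Mice (groups of 10) were dosed sc with drug in 0.9% saline and watched for 20 min for overt toxicity (ataxia, convulsions, loss of righting reflex, death) before chloroform exposure.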

[10] = Percentage toxicity measured as death of mice.; assay type: organism-based; parameters: concentration or dose not given beside the values; conditions: mouse, in vivo; read-out: Death
Mus musculus [11] = species on record: Mus musculus; assay: Percentage toxicity measured as loss of righting reflex.; assay type: organism-based; conditions: in vivo; procedure, shortened: as §4
Mus musculus [12] = assay: Protection against chloroform induced arrhythmias was measured in mice after sc administration at given dose; assay type: functional
Procedure, shortened: (§5)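 Groups of 10 unanesthetized mice got sc injection of drug in 0.9% saline. After 20 min observation they were placed one by one in chloroform-vapor-saturated air. When breathing stopped, the thorax was opened and the heart inspected by eye; coordinated ventricular contractions counted as protected.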

Mus musculus [13] = assay: Protection against chloroform induced arrhythmias in mice after subcutaneous administration at 100 mg/kg dose.; assay type: functional; procedure, shortened: as §5
Mus musculus [14] = species on record: Mus musculus; assay: Percentage toxicity measured as convulsions.; assay type: organism-based; conditions: in vivo; procedure, shortened: as §4
Canis familiaris [15] = species on record: Canis familiaris; assay: MABP value was measured in […] at 0.084 dose; assay type: functional, Canis lupus familiaris; procedure, shortened: as §2
Canis familiaris [16] = assay: Blood level was measured in anesthetized dog at 0.042 dose; assay type: functional, Canis lupus familiaris
Canis familiaris [17] = assay: Blood level was measured in anesthetized dog at 0.084 dose; assay type: functional, Canis lupus familiaris
Canis familiaris [18] = assay: % ectopic beats was measured in anesthetized dog at 0.038 dose; assay type: functional, Canis lupus familiaris, Heart; conditions: in the assay text read “unanesthetized” for “anesthetized”; procedure, shortened: as §3
Canis familiaris [19] = assay: MABP value was measured in anesthetized dog at 0.038 dose; assay type: functional, Canis lupus familiaris; conditions: in the assay text read “unanesthetized dog” for “anesthetized dog”; procedure, shortened: as §3
Canis familiaris [20] = assay: MABP value was measured in anesthetized dog at 0.042 dose; assay type: functional, Canis lupus familiaris
Canis familiaris [21] = assay: MABP value was measured in anesthetized dog at 0.056 dose; assay type: functional, Canis lupus familiaris; conditions: in the assay text read “unanesthetized dog” for “anesthetized dog”; procedure, shortened: as §2
Canis familiaris [22] = species on record: Canis familiaris; assay: Nature of toxicity was expressed; convulsion; assay type: organism-based, Canis lupus familiaris; conditions: dog, in vivo; procedure, shortened: as §2
Canis familiaris [23] = assay: Ventricular rate was measured in anesthetized dog at 0.038 dose; assay type: functional, Canis lupus familiaris, Heart; conditions: in the assay text read “unanesthetized dog” for “anesthetized dog”; procedure, shortened: as §2
Canis familiaris [24] = assay: Ventricular rate was measured in anesthetized dog at 0.042 dose; assay type: functional, Canis lupus familiaris, Heart; conditions: in the assay text read “unanesthetized dog” for “anesthetized dog”; procedure, shortened: as §2
Canis familiaris [25] = assay: Ventricular rate was measured in anesthetized dog at 0.042d dose; assay type: functional, Canis lupus familiaris, Heart; conditions: in the assay text read “unanesthetized dog” for “anesthetized dog”; procedure, shortened: as §2
Canis familiaris [26] = assay: Ventricular rate was measured in anesthetized dog at 0.056 dose; assay type: functional, Canis lupus familiaris, Heart; conditions: in the assay text read “unanesthetized dog” for “anesthetized dog”; procedure, shortened: as §2
Canis familiaris [27] = assay: Ventricular rate was measured in anesthetized dog at 0.084 dose; assay type: functional, Canis lupus familiaris, Heart; conditions: in the assay text read “unanesthetized” for “anesthetized”
Procedure, shortened: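 Adult female dogs (6.7–14.5 kg) had ventricular arrhythmias from two-stage ligation of the left anterior descending coronary artery the day before. Ventricular rate (bpm) was read at maximal antiarrhythmic effect against cumulative dose.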

Canis familiaris [28] = assay: % ectopic beats was measured in unanesthetized dog at 0.056 dose
Canis familiaris [29] = assay: % ectopic beats was measured in unanesthetized dog at 0.084 dose
[30] = Total body clearance was measured at given dose; assay type: ADME
Procedure, shortened: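 Blood levels came from the iv-infused dogs, measured by GC-FID after methylene chloride extraction and heptafluorobutyryl derivatization with an internal standard. Total body clearance was total dose divided by the blood-level AUC (zero to infinity); volume of distribution was clearance divided by the elimination rate constant.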

[31] = Volume of distribution was measured at given dose of 25 umol/kg; assay type: ADME, organism-based; conditions: in vivo
Procedure, shortened: (§6)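 In dogs given iv infusions, blood samples were alkaline-extracted (pH 10.3) into methylene chloride and derivatized with heptafluorobutyrylimidazole. Concentrations were measured by GC-FID against an internal standard using standard curves. Clearance was total dose ÷ blood-level AUC (zero to infinity), and volume of distribution was clearance ÷ elimination rate constant.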

[32] = Volume of distribution was measured at given dose of 29 umol/kg; assay type: ADME, organism-based; conditions: in vivo; procedure, shortened: as §6
Canis familiaris [33] = assay: MABP value was measured in anesthetized dog at given dose; assay type: functional, Canis lupus familiaris
Canis familiaris [34] = species on record: Canis familiaris; assay: (§7) Total dose of the compound; assay type: functional, Canis lupus familiaris; procedure, shortened: as §2
Canis familiaris [35] = species on record: Canis familiaris; assay: Blood level was measured in […] at 0.004 dose; assay type: functional, Canis lupus familiaris
Canis familiaris [36] = assay: Blood level was measured in anesthetized dog at 0.014 dose; assay type: functional, Canis lupus familiaris
Canis familiaris [37] = assay: % ectopic beats was measured in anesthetized dog at 0.014 dose; assay type: functional, Canis lupus familiaris, Heart; conditions: in the assay text read “unanesthetized” for “anesthetized”; procedure, shortened: as §3
Canis familiaris [38] = assay: % ectopic beats was measured in anesthetized dog at 0.028 dose; assay type: functional, Canis lupus familiaris, Heart; conditions: in the assay text read “unanesthetized” for “anesthetized”; procedure, shortened: as §3
Canis familiaris [39] = species on record: Canis familiaris; assay: as §7; assay type: functional, Canis lupus familiaris; procedure, shortened: as §2; remark: listed apart in the source
Canis familiaris [40] = assay: Ventricular rate was measured in anesthetized dog at 0.004 dose; assay type: functional, Canis lupus familiaris, Heart; conditions: in the assay text read “unanesthetized dog” for “anesthetized dog”; procedure, shortened: as §2
Canis familiaris [41] = assay: Ventricular rate was measured in anesthetized dog at 0.014 dose; assay type: functional, Canis lupus familiaris, Heart; conditions: in the assay text read “unanesthetized dog” for “anesthetized dog”; procedure, shortened: as §2
Canis familiaris [42] = species on record: Canis familiaris; assay: Ventricular rate was measured in […] at 0.028 dose; assay type: functional, Canis lupus familiaris, Heart; procedure, shortened: as §2
[43] = Maximal concentration in dogs after intravenous administration; conditions: dog, in vivo
[44] = Maximal concentration in dogs after 29 umol/kg intravenous dose; conditions: dog, in vivo
Canis familiaris [45] = assay: % ectopic beats was measured in unanesthetized dog at 0.004 dose

CCN(CC)CCN1C(=O)CC2(CCCc3ccc(O)cc32)C1=O (centres undefined)
Cumulative dose (Canis familiaris [1]): 0.042
Etopic beats (Canis familiaris [2]): 3%
Etopic beats (Canis familiaris [3]): 7%
MABP (Canis familiaris [4]): 130 mmHg
MABP (Canis familiaris [5]): 135 mmHg
Cumulative dose (Canis familiaris [6]): 0.026 mM/kg
Ventricular rate (Canis familiaris [7]): 102 beats min-1
Ventricular rate (Canis familiaris [8]): 132 beats min-1
Ataxia (Mus musculus [9]): 0%
mortality [10]: 0%
Loss of righting reflex (Mus musculus [11]): 0%
ED50 (Mus musculus [12]): 150 µmol/kg
Protection (Mus musculus [13]): 90%
Convulsion (Mus musculus [14]): 0%

CC(C)Oc1ccc2c(c1)C1(CCC2)CC(=O)N(CCCN(C)C)C1=O (centres undefined)
MABP (Canis familiaris [15]): 125 mmHg
Blood level (Canis familiaris [16]): 0.013 uM ml-1
Blood level (Canis familiaris [17]): 0.021 uM ml-1
Cumulative dose (Canis familiaris [1]): 0.066
Etopic beats (Canis familiaris [18]): 2%
MABP (Canis familiaris [19]): 75 mmHg
MABP (Canis familiaris [20]): 90 mmHg and 100 mmHg
MABP (Canis familiaris [21]): 110 mmHg
Cumulative dose (Canis familiaris [6]): 0.077 and 0.133
Nature (Canis familiaris [22]): convulsion
Ventricular rate (Canis familiaris [23]): 120 beats min-1
Ventricular rate (Canis familiaris [24]): 165 beats min-1
Ventricular rate (Canis familiaris [25]): 150 beats min-1
Ventricular rate (Canis familiaris [26]): 171 beats min-1
Ventricular rate (Canis familiaris [27]): 138 beats min-1
Ataxia (Mus musculus [9]): 100%
mortality [10]: 0%
Loss of righting reflex (Mus musculus [11]): 10%
Protection (Mus musculus [13]): 50%
Convulsion (Mus musculus [14]): 0%
Ectopic beats (Canis familiaris [28]): 5%
Ectopic beats (Canis familiaris [29]): 15%

CCN(CC)CCCN1C(=O)CC2(CCCc3ccc(O)cc32)C1=O (centres undefined)
ClB [30]: 6.06 mL/min/kg
clearance ([30]; ClB): 3.81 mL/min/kg
Vd [31]: 1.58 L/kg
Vd [32]: 1.6 L/kg
MABP (Canis familiaris [33]): 85 mmHg and 125 mmHg
Dose (Canis familiaris [34]): 29 µM/kg
Blood level (Canis familiaris [35]): 0.019 uM ml-1
Blood level (Canis familiaris [36]): 0.01 uM ml-1
Etopic beats (Canis familiaris [37]): 0%
Etopic beats (Canis familiaris [38]): 6%
Dose (Canis familiaris [39]): 25 µM/kg
Ventricular rate (Canis familiaris [40]): 168 beats min-1
Ventricular rate (Canis familiaris [41]): 150 beats min-1
Ventricular rate (Canis familiaris [42]): 153 beats min-1
Ataxia (Mus musculus [9]): 0%
mortality [10]: 0%
Loss of righting reflex (Mus musculus [11]): 0%
ED50 (Mus musculus [12]): 90 µmol/kg
Protection (Mus musculus [13]): 80%
Convulsion (Mus musculus [14]): 0%
Cmax [43]: 31 µM
Cmax [44]: 15 µM
Ectopic beats (Canis familiaris [45]): 3%
